Assay results reported in ChEMBL document CHEMBL1159074, “Inhibitory effect of novel tetrahydropyrimidine-2(1H)-thiones on melanogenesis” (Bioorg Med Chem, 2010).
The source made the active and inactive calls. The rule behind the calls is not given here.

Experiments:
B16 [1] = experiment: Inhibition of alpha-MSH-induced melanin production in mouse B16 cells at 10 uM after 72 hrs; format: functional; conditions: B16, 72 h
Method in brief: (§1)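 B16 melanoma cells (ATCC CRL6323) were seeded at 2.5 × 10³ per well and kept at 37 °C under 5% CO₂. They were stimulated with α-MSH for 72 h with compound present. Melanin released into the medium was read by absorbance at 405 nm against a synthetic melanin standard. % inhibition at 10 µM and IC₅₀ are means of 3–5 separate experiments.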

B16 [2] = experiment: Inhibition of alpha-MSH-induced melanin production in mouse B16 cells after 72 hrs; format: functional, cell-based; conditions: B16, 72 h; method in brief: as §1
B16 [3] = experiment: Inhibition of tyrosinase protein biosynthesis in alpha-MSH-induced mouse B16 cells after 48 hrs by Western blot; format: functional, cell-based
Method in brief: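 B16 cells were stimulated with α-MSH (10 nM) for 48 h with compound present. They were lysed in Tris/NaCl buffer (0.1% SDS, 1% NP-40, protease inhibitors, pH 7.4). Blots were probed overnight at 4 °C with anti-tyrosinase (1:1000), with GAPDH (1:5000) as internal control, then with HRP-conjugated secondary antibody.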

B16 [4] = experiment: Toxicity in alpha-MSH-induced mouse B16 cells assessed as effect on cell viability after 48 hrs by MTT assay; format: cell-based; conditions: b16, 48 h
[5] = target: T1, Tyrosinase (Mus musculus) (UniProt P11344); experiment: Inhibition of cell free tyrosinase in alpha-MSH-induced mouse B16 cells assessed as effect on Dopa oxidation by spectrophotometry
T1 sequence (whole entry): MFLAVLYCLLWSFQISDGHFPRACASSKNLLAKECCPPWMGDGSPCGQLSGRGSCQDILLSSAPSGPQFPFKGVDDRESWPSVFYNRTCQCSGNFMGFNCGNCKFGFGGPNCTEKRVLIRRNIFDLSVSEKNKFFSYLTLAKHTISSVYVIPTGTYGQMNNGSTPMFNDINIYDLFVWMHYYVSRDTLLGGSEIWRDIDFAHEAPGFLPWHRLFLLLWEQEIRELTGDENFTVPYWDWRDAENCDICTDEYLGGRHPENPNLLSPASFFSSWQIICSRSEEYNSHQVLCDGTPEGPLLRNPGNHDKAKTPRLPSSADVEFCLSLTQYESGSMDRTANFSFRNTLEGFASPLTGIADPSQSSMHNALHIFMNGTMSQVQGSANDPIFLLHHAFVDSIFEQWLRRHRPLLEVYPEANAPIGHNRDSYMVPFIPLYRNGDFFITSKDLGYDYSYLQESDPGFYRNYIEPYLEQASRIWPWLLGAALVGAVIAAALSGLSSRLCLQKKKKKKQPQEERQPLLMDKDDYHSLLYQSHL
Method in brief: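 Cell-free tyrosinase came from B16 cells stimulated with α-MSH (10 nM). Cells were sonicated on ice in 50 mM sodium phosphate pH 6.8 with 1% Triton X-100 and 1 mM PMSF. The supernatant was dialysed and diluted to 80,000 U/mg protein. Dopa (5 mM), sample and enzyme were mixed in 50 mM phosphate pH 6.8. Dopa oxidation velocity was read spectrophotometrically.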

SMILES | inhibition at 10 µM (B16 [1]) | IC50 (B16 [2]) | inhibition (B16 [3]) | Activity (B16 [4]) | inhibition [5]
S=C1NCCN1CCCc1ccccc1 | 63% | 4.2 µM | – | – | –
CCc1ccc(CN2CCCNC2=S)cc1 | > 100% | 1.3 µM | – | – | –
O=C1NCCCN1CCCc1ccccc1 | 10% | > 10 µM | – | – | –
S=C1NCCCN1Cc1ccccc1 | 42% | > 10 µM | – | – | –
S=C1NCCCN1CCCc1ccccc1 | > 100% | 2.1 µM | – | – | –
O=C1NCCN1CCc1ccccc1 | 15% | > 10 µM | – | – | –
COc1ccc(CN2CCNC2=S)cc1 | 31% | > 10 µM | – | – | –
O=C1NCCCN1CCc1ccccc1 | 10% | > 10 µM | – | – | –
Cc1ccc(CN2CCCNC2=S)cc1 | 80% | 5.1 µM | – | – | –
S=C1NCCN1Cc1ccc(Cl)cc1 | 79% | 4.3 µM | – | – | –
O=C1NCCCN1Cc1ccccc1 | 0% | > 10 µM | – | – | –
S=C1NCCCN1Cc1ccc(Cl)cc1 | > 100% | 2.4 µM | – | – | –
COc1ccc(CN2CCCNC2=S)cc1 | 60% | 6.1 µM | – | – | –
COc1ccc(CN2CCNC2=O)cc1 | 13% | > 10 µM | – | – | –
OC[C@H]1O[C@@H](Oc2ccc(O)cc2)[C@H](O)[C@@H](O)[C@@H]1O [ARBUTIN] | > 100% | – | – | – | –
O=C1NCCN1Cc1ccc(Cl)cc1 | 10% | > 10 µM | – | – | –
O=C1NCCN1CCCc1ccccc1 | 10% | > 10 µM | – | – | –
S=C1NCCN1CCc1ccccc1 | 40% | > 10 µM | – | – | –
Cc1ccc(CN2CCNC2=O)cc1 | 14% | > 10 µM | – | – | –
Cc1ccc(CN2CCCNC2=O)cc1 | 5% | > 10 µM | – | – | –
CC(C)(C)c1ccc(CN2CCCNC2=S)cc1 | > 100% | 0.8 µM | Active | Non-toxic | inactive
CCc1ccc(CN2CCCNC2=O)cc1 | 29% | > 10 µM | – | – | –
CC(C)(C)c1ccc(CN2CCCNC2=O)cc1 | 30% | > 10 µM | – | – | –
O=C1NCCCN1Cc1ccc(Cl)cc1 | 26% | > 10 µM | – | – | –
Cc1ccc(CN2CCNC2=S)cc1 | 64% | 4.8 µM | – | – | –
O=C1NCCN1Cc1ccccc1 | 7% | > 10 µM | – | – | –
S=C1NCCCN1CCc1ccccc1 | 93% | 2.9 µM | – | – | –
COc1ccc(CN2CCCNC2=O)cc1 | 20% | > 10 µM | – | – | –
S=C1NCCN1Cc1ccccc1 | 35% | > 10 µM | – | – | –
